Source: publication PMC7332640 (Acta Pharmaceutica Sinica. B, 2019)

Legend:
[1] = In vitro phosphorylation of compounds in rat whole blood; format: in vitro ADME; settings: for Vmax (phosphorylation): 37 °C, 60 min, 1–100 μmol/L; for Km: read-out: Km (phosphorylation), 37 °C, 60 min, 1–100 μmol/L
Method in brief: (§1)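 Test compound was spiked directly into fresh whole blood at eight levels from 1 to 100 and incubated at 37 °C for 60 min. Reactions were quenched with ice-cold acetonitrile, vortexed and centrifuged. The supernatant was analysed by LC-MS/MS for phosphate formation. Km and Vmax were obtained by nonlinear fitting to the Michaelis–Menten equation.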

[2] = In vitro phosphorylation of compounds in human whole blood; format: in vitro ADME; settings: for Vmax (phosphorylation): 37 °C, 60 min, 1–100 μmol/L; for Km: read-out: Km (phosphorylation), 37 °C, 60 min, 1–100 μmol/L
Method in brief: as §1

[3] = format: in vivo; settings: Sprague–Dawley rats, oral 3 mg/kg
Method in brief: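 Male Sprague–Dawley rats, three per group, were fasted 12 h, dosed orally at 3 mg/kg in 0.5% hydroxypropyl methylcellulose, and fed 4 h postdose. Heparinized orbital blood was taken from 0.08 to 48 h, including 6 h, and protein-precipitated with acetonitrile. Parent and phosphorylated drug were quantified by positive-ESI MRM LC-MS/MS on a C18 column with a formic acid water/methanol gradient.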

Structure (SMILES): CCCCCCCCc1ccc(CC[C@@](C)(N)CO)cc1.Cl [Compound 21, (R)-2-Amino-2-methyl-4-(4-octylphenyl)butan-1-ol hydrochloride]
- CLint (phosphorylation) [1]: 1.545 µL/min
- Vmax (phosphorylation) [1]: 221 ± 36.8 pmol/min
- Km [1]: 143 ± 25.4 µM
- CLint (phosphorylation) [2]: 0.295 µL/min
- Vmax (phosphorylation) [2]: 3.36 ± 0.62 pmol/min
- Km [2]: 11.4 ± 1.9 µM
- phosphorylation level at 6 h after dosing [3]: 95%

Structure (SMILES): CCCCCCCCc1ccc(CC[C@@H](N)CO)cc1.Cl [Compound 22, (R)-2-Amino-4-(4-octylphenyl)butan-1-ol hydrochloride]
- CLint (phosphorylation) [1]: 3.121 µL/min
- Vmax (phosphorylation) [1]: 28.4 ± 4.5 pmol/min
- Km [1]: 9.1 ± 1.8 µM
- CLint (phosphorylation) [2]: 0.021 µL/min
- Vmax (phosphorylation) [2]: 1.24 ± 0.31 pmol/min
- Km [2]: 58.2 ± 10.6 µM
- phosphorylation level at 6 h after dosing [3]: 69%

Structure (SMILES): CCc1nc(-c2ccc(-c3ccc(CC[C@@](C)(N)CO)cc3)cc2)co1.Cl [Compound 23, (R)-2-Amino-4-(4′-(2-ethyloxazol-4-yl)-[1,1′-biphenyl]-4-yl)-2-methylbutan-1-ol hydrochloride]
- CLint (phosphorylation) [1]: 0.505 µL/min
- Vmax (phosphorylation) [1]: 65.2 ± 8.2 pmol/min
- Km [1]: 129 ± 15.6 µM
- CLint (phosphorylation) [2]: 0.012 µL/min
- Vmax (phosphorylation) [2]: 0.87 ± 0.09 pmol/min
- Km [2]: 65.5 ± 8.3 µM
- phosphorylation level at 6 h after dosing [3]: 94%

Structure (SMILES): CCc1nc(-c2ccc(-c3ccc(CC[C@@H](N)CO)cc3)cc2)co1.Cl [Compound 24, (R)-2-Amino-4-(4′-(2-ethyloxazol-4-yl)-[1,1′-biphenyl]-4-yl)butan-1-ol hydrochloride]
- CLint (phosphorylation) [1]: 0.015 µL/min
- Vmax (phosphorylation) [1]: 1.9 ± 0.3 pmol/min
- Km [1]: 128 ± 23.4 µM
- CLint (phosphorylation) [2]: 0.006 µL/min
- Vmax (phosphorylation) [2]: 0.24 ± 0.05 pmol/min
- Km [2]: 40.2 ± 7.3 µM
- phosphorylation level at 6 h after dosing [3]: 89%

Structure (SMILES): CCCCCCCCc1ccc(CCC(N)(CO)CO)cc1 [FTY720, fingolimod, reference compound]
- CLint (phosphorylation) [1]: 0.930 µL/min
- Vmax (phosphorylation) [1]: 63.4 ± 10.2 pmol/min
- Km [1]: 68.2 ± 11.2 µM
- CLint (phosphorylation) [2]: 0.013 µL/min
- Vmax (phosphorylation) [2]: 0.33 ± 0.05 pmol/min
- Km [2]: 25.7 ± 4.2 µM
- phosphorylation level at 6 h after dosing [3]: 80%
